From ChEMBL document CHEMBL1134280, “Discovery and biological evaluation of a new family of potent inhibitors of the dual specificity protein phosphatase Cdc25” (J Med Chem, 2001)

Columns and labels:
[1] = target: T1, M-phase inducer phosphatase 2 (Homo sapiens, UniProt P30305); test: Inhibitory activity against recombinant human cell division cycle 25B
T1 sequence (P30305 whole entry): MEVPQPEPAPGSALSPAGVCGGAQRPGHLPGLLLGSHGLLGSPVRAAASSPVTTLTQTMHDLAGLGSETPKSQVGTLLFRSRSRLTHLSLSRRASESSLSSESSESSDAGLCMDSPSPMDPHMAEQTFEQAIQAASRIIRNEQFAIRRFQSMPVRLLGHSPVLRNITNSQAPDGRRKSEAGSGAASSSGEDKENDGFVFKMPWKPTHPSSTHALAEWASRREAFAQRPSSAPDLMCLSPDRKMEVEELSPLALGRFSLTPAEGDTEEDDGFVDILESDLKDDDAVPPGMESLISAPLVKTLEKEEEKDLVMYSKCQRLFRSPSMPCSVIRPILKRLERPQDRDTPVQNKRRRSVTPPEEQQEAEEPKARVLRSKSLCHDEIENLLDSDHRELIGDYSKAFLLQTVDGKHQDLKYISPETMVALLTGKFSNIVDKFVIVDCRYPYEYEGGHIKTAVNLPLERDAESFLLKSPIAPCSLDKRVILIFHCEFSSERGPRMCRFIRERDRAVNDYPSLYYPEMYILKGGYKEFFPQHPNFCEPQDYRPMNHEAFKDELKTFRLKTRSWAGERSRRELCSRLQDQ
In short: (§1)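 GST-fusion enzyme (Cdc25B₂, VHR) or human recombinant PTP1B, with O-methyl fluorescein phosphate as substrate in a miniaturized microtiter format. IC50 values were taken from concentration–response data.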

[2] = target: T2, Tyrosine-protein phosphatase non-receptor type 1 (Homo sapiens, UniProt P18031); test: Inhibitory Activity against Recombinant Human PTP1
T2 sequence (P18031 whole entry): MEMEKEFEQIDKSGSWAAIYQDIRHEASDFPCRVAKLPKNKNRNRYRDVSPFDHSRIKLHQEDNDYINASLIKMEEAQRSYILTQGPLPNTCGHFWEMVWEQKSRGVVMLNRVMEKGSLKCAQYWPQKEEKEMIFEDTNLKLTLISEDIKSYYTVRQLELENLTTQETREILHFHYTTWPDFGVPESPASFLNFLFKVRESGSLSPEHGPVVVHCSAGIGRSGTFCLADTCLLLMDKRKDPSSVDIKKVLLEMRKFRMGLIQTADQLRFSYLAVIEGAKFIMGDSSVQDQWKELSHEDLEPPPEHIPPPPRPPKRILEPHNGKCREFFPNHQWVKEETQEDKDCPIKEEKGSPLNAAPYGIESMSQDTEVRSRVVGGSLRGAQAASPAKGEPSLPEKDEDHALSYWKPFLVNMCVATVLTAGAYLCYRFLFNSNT
In short: as §1, with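 “format. After 60 min at ambient temperature, product fluorescence was read (excitation 485/20, emission 530/30).” for “format.”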

[3] = target: Dual specificity protein phosphatase 3 (Homo sapiens, UniProt P51452); test: Inhibitory Activity against Recombinant Human VHR
In short: as §1, with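 “format. After 60 min at ambient temperature, product fluorescence was read (excitation 485/20, emission 530/30).” for “format.”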

Dual specificity protein phosphatase 3, sequence (P51452 whole entry): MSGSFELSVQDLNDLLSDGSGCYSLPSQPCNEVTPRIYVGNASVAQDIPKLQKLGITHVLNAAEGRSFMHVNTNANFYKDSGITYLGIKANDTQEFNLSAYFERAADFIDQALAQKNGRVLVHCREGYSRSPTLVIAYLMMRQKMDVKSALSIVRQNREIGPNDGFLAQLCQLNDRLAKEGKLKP

| SMILES | IC50 [1] [µM] | IC50 [2] [µM] | IC50 [3] [µM] |
| --- | --- | --- | --- |
| CC(/N=C1\C=C(O)c2cccnc2C1=O)C(O)c1ccccc1 (centres undefined) | 0.51 | > 100 | 16 |
| COC(=O)c1nc(-c2ccc3c(n2)C(=O)C(=N)C(OC)=C3O)c(N)c(-c2ccc(OC)c(OC)c2O)c1C | 0.37 | 8.7 | 5.1 |
| O=C1/C(=N/CCc2cc(Br)c(O)c(Br)c2)C=C(O)c2cccnc21 | 0.64 | 8 | 8.5 |
| O=C1C=CC(=O)c2ncccc21 | 3 | > 10 | > 10 |
| CC(/N=C1\C=C(O)c2ncccc2C1=O)C(O)c1ccccc1 (centres undefined) | 0.67 | > 10 | > 10 |
| O=C1C(Cl)=C(NCCN2CCOCC2)C(=O)c2cnccc21 | 0.59 | > 10 | > 10 |
| COc1cc(CC/N=C2\C=C(O)c3cccnc3C2=O)ccc1O | 0.45 | > 100 | 17 |
| CCCCCCOc1ccc(NC2=C(Cl)C(=O)c3cccnc3C2=O)cc1 | 0.93 | > 10 | > 10 |
| O=C1/C(=N\C(Cc2c[nH]c3ccccc23)C(=O)O)C(Cl)=C(O)c2cccnc21 (centres undefined) | 16 | > 10 | > 10 |

Other lines, results leading:

| IC50 [1] [µM] | IC50 [2] [µM] | IC50 [3] [µM] | SMILES |
| --- | --- | --- | --- |
| 0.43 | 9.8 | 1.1 | O=C1C(Cl)=C(NCCN2CCOCC2)C(=O)c2cnncc21 |
| 0.82 | > 10 | > 10 | O=C1C(NCCN2CCOCC2)=C(Cl)C(=O)c2ncccc21 |
| 1.5 | > 10 | > 10 | O=C1C(Cl)=C(Cl)C(=O)c2cnccc21 |
|  | > 100 | 4 | O=C1C(Cl)=C(NCCN2CCOCC2)C(=O)c2ncccc21 |
| 4.6 | > 10 | > 10 | O=C1C(Cl)=C(Cl)C(=O)c2ncccc21 |
| 8.9 | > 10 | > 10 | O=C1C(Cl)=C(Cl)C(=O)c2cnncc21 |
| 5.1 | > 10 | > 10 | O=C1C(Cl)=C(NCCc2c[nH]c3ccccc23)C(=O)c2ncccc21 |
| 4.8 | > 10 | > 10 | O=C1C(Cl)=C(Cl)C(=O)c2ncncc21 |
| 0.9 | > 10 | > 10 | O=C1C(Cl)=C(N2CCN(CCOCCO)CC2)C(=O)c2ncccc21 |
| 0.3 |  |  | O=C1C(Cl)=C(NC2CCc3ccccc32)C(=O)c2ncccc21 (centres undefined) |
